For test [1], the target named is PRMT5/MEP50 complex (Homo sapiens, UniProt O14744). As to the kind of experiment: Inhibition of full-length human N-terminal FLAG-tagged PRMT5/full length N-terminal His6-tagged MEP50 (unknown origin) expressed in baculovirus infected Sf9 insect cells assessed as reduction of S-adenosyl-L-homocysteine formation using human recombinant histone H2A (1 to 130 residues) and S-adenosyl-L-methionine as substrate after 60 mins by rapidfire mass spectrometry analysis. In short, it runs like this: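 PRMT5–MEP50 complex at 5.0 nM in assay; recombinant human histone H2A as substrate. Read-out is the decrease in SAM→SAH conversion, measured by RapidFire high-throughput mass spectrometry. IC50 reported as mean of n ≥ 2.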
Sequence of PRMT5/MEP50 complex (O14744 whole entry, the tested form may be a part): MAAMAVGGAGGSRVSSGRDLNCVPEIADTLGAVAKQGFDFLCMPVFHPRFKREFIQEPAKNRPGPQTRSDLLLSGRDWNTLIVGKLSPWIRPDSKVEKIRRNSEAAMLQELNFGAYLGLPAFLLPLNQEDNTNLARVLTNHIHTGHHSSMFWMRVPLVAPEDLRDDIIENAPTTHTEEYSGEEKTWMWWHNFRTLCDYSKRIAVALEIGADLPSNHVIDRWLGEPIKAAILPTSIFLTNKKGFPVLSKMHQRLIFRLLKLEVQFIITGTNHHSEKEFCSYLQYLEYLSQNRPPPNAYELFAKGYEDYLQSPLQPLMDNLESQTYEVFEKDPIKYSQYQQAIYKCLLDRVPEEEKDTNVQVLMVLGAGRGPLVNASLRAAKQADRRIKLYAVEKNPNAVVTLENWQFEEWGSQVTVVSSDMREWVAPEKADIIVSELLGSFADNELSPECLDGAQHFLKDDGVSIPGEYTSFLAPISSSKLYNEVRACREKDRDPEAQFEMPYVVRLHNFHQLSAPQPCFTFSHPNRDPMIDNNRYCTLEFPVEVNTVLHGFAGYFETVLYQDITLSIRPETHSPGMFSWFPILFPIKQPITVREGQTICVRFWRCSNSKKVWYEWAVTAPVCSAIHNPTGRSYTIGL
Sequence of PRMT5/MEP50 complex (Q9BQA1 whole entry, further chain, the tested form may be a part): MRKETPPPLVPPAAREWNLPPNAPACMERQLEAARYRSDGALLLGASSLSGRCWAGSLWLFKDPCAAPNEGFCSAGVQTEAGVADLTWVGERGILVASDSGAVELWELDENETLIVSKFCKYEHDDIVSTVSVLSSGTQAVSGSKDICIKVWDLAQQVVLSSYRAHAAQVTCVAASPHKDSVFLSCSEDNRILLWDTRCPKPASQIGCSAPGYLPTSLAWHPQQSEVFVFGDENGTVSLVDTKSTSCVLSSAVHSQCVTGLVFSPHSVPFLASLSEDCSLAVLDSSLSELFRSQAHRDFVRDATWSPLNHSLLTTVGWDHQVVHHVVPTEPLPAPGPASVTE

Test [2] addresses Protein arginine N-methyltransferase 5 (Homo sapiens, UniProt O14744). As to the kind of experiment: Inhibition of PRMT5 in human A549 cells assessed as reduction in arginine dimethylation of SmD1/3 after 48 hrs by Hoechst Stain/ CellMask Deep Red Stain based immunohistochemistry method. It counts as cell-based. In short, it runs like this: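 A549 cells treated with compound for 48 h (2 days). Symmetric arginine dimethylation of SmD1/3 measured by immunofluorescence microscopy as the nuclear/cytoplasmic intensity ratio, normalized to DMSO control. Concentration–response curves; mean ± SE of at least three replicates (n ≥ 3).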

pIC50: −log10 of the molar value.

Sequence of Protein arginine N-methyltransferase 5 (O14744 whole entry): as the sequence (O14744 whole entry, the tested form may be a part) above

With `Nc1ncnc2c1ncn2[C@@H]1O[C@H](CN2CCCC23CNC3)[C@@H](O)[C@H]1O`, the pIC50 in test [1] is 6.13. Still for that read-out and setting: next, `CC(=O)N1CCC2(CCCN2C[C@H]2O[C@@H](n3cnc4c(N)ncnc43)[C@H](O)[C@@H]2O)CC1`: less than 5.00. Turning to `NCC[C@@H]1CCCN1C[C@H]1O[C@@H](n2cnc3c(N)ncnc32)[C@H](O)[C@@H]1O`, the values for the negative logarithm of the IC50 (pIC50) in test [2] and in test [1] were 5.62 and 7.08, respectively. With `Nc1ncnc2c1ncn2[C@@H]1O[C@H](CN2CCCC23CCCCC3)[C@@H](O)[C@H]1O`, the pIC50 in test [1] is less than 5.00. On the same count and under the same terms, next, `Nc1ncnc2c1ncn2[C@@H]1O[C@H](CN2CCCC3(CNC3)C2)[C@@H](O)[C@H]1O`: 6.28; `Nc1ncnc2c1ncn2[C@@H]1O[C@H](CN2CCC3(CCNCC3)C2)[C@@H](O)[C@H]1O`: 5.27; `Nc1ncnc2c1ncn2[C@@H]1O[C@H](CN2CCC23CCNCC3)[C@@H](O)[C@H]1O`: 6.43. In the case of `Nc1ncnc2c1ncn2[C@@H]1O[C@H](CN2CCC3(CCNC3)CC2)[C@@H](O)[C@H]1O`, in test [1], the pIC50 is less than 5.00.

In the case of `NCC[C@H]1CCCN1C[C@H]1O[C@@H](n2cnc3c(N)ncnc32)[C@H](O)[C@@H]1O`, the negative-log IC50 (pIC50) in test [1] is 6.47.
